ChEMBL document CHEMBL4425094, “Novel Benzo[a]quinolizidine Analogs Induce Cancer Cell Death through Paraptosis and Apoptosis” (J Med Chem, 2016)
Activity calls are given as the source filed them. The rule behind the calls is not given here.

How the values were obtained:
PC-3 [1] = assay: Cytotoxicity in human PC3 cells assessed as reduction in cell viability after 24 hrs in presence of CHX by MTT assay; format: functional, cell-based
In short: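 PC3 cells pretreated with 10 μM actinomycin D or 5 μM cycloheximide, then treated with compound for 24 h. Viability by MTT at 570 nm. Vacuolation imaged by phase-contrast microscopy.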

PC-3 [2] = assay: Cytotoxicity against human PC3 cells assessed as reduction in cell viability at 1 uM after 24 hrs in presence of PI3K inhibitor 3-MA by MTT assay; format: functional, cell-based
In short: (§1)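 PC3 cells pretreated with autophagy inhibitor 3-MA or E64d, then given 1 μM compound for 24 h. Viability measured by MTT (4 h, 570 nm). Morphology checked by phase-contrast microscopy.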

PC-3 [3] = assay: Induction of apoptosis in human PC3 cells assessed as early apoptotic cells at 0.5 uM after 24 hrs by Annexin V-FITC/propidium iodide based flow cytometric analysis (reference value: 2.3 %); format: functional
In short: (§2)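 PC3 cells exposed to 0.5, 1 or 2 μM for 24 h, then stained with Annexin V-FITC and PI and analyzed by FACSCalibur flow cytometry. Populations assigned as necrotic (Annexin V−/PI+), late apoptotic (double positive), normal (Annexin V−/PI−) and early apoptotic (Annexin V+/PI−). DMSO vehicle control.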

PC-3 [4] = assay: Induction of ER stress in human PC3 cells assessed as GRP78 upregulation incubated for 22 hrs after ER stress inhibitor 4-PBA exposure for 2 hrs by Western blot analysis; format: functional, cell-based
In short: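 PC3 cells pretreated 2 h with 4-PBA (100 μM), then compound added for a further 22 h. Viability measured by MTT. GRP78 assessed by Western blot, along with XBP1 mRNA splicing analysis. Morphology by phase contrast.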

PC-3 [5] = assay: Cytotoxicity against human PC3 cells assessed as reduction in cell viability at 1 uM after 24 hrs in presence of […] inhibitor E-64d by MTT assay; format: functional, cell-based; in short: as §1
PC-3 [6] = assay: Induction of apoptosis in human PC3 cells after 24 hrs by Annexin V-FITC/propidium iodide based flow cytometric analysis; format: functional, cell-based; in short: as §2
HeLa = assay: Cytotoxicity against human HeLa cells assessed as cell growth inhibition after 24 hrs by MTT assay; format: functional, cell-based
In short: (§3)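 Cells seeded 24 h in RPMI 1640 + 10% FBS. RWPE-1 was kept in K-SFM with bovine pituitary extract and EGF. Cells then exposed to compounds for 24 h at 37 °C, 5% CO2, with DMSO vehicle and docetaxel as positive control. MTT added for 4 h, absorbance read at 570 nm. Triplicate runs, IC50 reported as mean of three experiments.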

PC-3M [7] = assay: Antitumor activity against human PC3M-lluc-C6 cells xenografted in athymic Balb/c mouse assessed as decrease in tumor burden by measuring photon intensity at 15 mg/kg, ip measured on day 9 by bioluminescence method (reference value: 6.501 x 10^9 photons/s/cm2); format: functional
PC-3 [8] = assay: Growth inhibition of human PC3 cells at IC30 in presence of MG139 assessed as combination index by MTT assay; format: functional
In short: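 PC3 cells incubated with increasing concentrations of compound combined with a second agent (bortezomib or partner compound). Viability determined, combination index calculated: CI < 1 synergism, = 1 additive, > 1 antagonism.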

PC-3M [9] = assay: Induction of immature autophagy i in human PC3M-lluc-C6 cells xenografted in athymic Balb/c mouse assessed as increase in p62 protein levels at 15 mg/kg, ip administered every 2 days for 18 days by Western blot and immunohistochemical staining method; format: functional, organism-based
In short: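 Male athymic BALB/c-nu mice (6 weeks) carried subcutaneous right-flank PC3M-luc-C6 xenografts (5 × 10^6 cells). At ~0.1 cm3 they were grouped (n = 5) and given 15 mg/kg i.p. suspension every 2 days; placebo and docetaxel 15 mg/kg were controls. Tumors were analyzed by Western blot and by immunohistochemistry (anti-LC3 1:800, anti-p62 1:500, overnight 4 °C, HRP/DAB, hematoxylin counterstain).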

PC-3 [10] = assay: Induction of apoptosis in human PC3 cells assessed as necrotic cells at 1 uM after 24 hrs by Annexin V-FITC/propidium iodide based flow cytometric analysis (reference value: 1.1 %); format: functional; in short: as §2
PC-3 [11] = assay: Induction of autophagy in human PC3 cells assessed as vacuole formation at 1 uM after 24 hrs in presence of […] inhibitor E-64d by phase-contrast microscopic analysis; format: functional, cell-based
In short: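 PC3 cells were pretreated with the autophagy inhibitor (3-MA or E64d), then exposed to 1 μM test agent for 24 h. Morphology was imaged by phase-contrast microscopy, and viability was read by MTT at 570 nm. Comparison was against agent-only cells.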

PC-3 [12] = assay: Induction of cell cycle arrest in human PC3 cells assessed as accumulation in S phase at 2 uM after 24 hrs by […]propidium iodide based flow cytometric analysis (reference value: 21 to 31.6 %); format: functional
PC-3M [13] = assay: Antitumor activity against human PC3M-lluc-C6 cells xenografted in athymic Balb/c mouse assessed as decrease in tumor burden by measuring photon intensity at 15 mg/kg, ip measured on day 18 by bioluminescence method (reference value: 2.332 x 10^10 photons/s/cm2); format: functional
DU-145 = assay: Cytotoxicity against human DU145 cells assessed as cell growth inhibition after 24 hrs by MTT assay; format: functional, cell-based; conditions: DU-145, 24 h; in short: as §3

## Cc1cc(C)cc(COc2cc3c(cc2OCc2cc(C)cc(C)c2)[C@@H]2C[C@H](O)C[C@@H](C)N2CC3)c1 (racemic)
PC-3 [1]
  Activity: inactive
PC-3 [2]
  Activity: inactive
PC-3 [3]
  Activity: 2.5%
PC-3 [4]
  Activity: inactive
PC-3 [5]
  Activity: inactive
PC-3 [6]
  Activity: Dose-dependent effect
HeLa
  IC50: 1650 nM
PC-3M [7]
  Activity: 2.45 ×10⁹ /s/cm2
PC-3 [8]
  CI: 0.1 - 0.3
PC-3M [9]
  Activity: Active
PC-3 [10]
  Activity: 1.6%
PC-3 [11]
  Activity: Active
PC-3 [12]
  Activity: 6.38 - 9.05%
PC-3M [13]
  Activity: 1.766 ×10⁹ /s/cm2
DU-145
  IC50: 1960 nM
